Rce1 inhib – yeast Ras-converting enzyme inhibition; 290,000 compounds, 0.27% hits; calls only; yeast membranes, quenched prenylated peptide cleavage fluorescence; Q03530; AID 2563;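 active = fall in fluorescence gain of 50% or more versus controls, with final raw signal at or below 3038400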
Target sequence (Q03530 whole entry, looked up): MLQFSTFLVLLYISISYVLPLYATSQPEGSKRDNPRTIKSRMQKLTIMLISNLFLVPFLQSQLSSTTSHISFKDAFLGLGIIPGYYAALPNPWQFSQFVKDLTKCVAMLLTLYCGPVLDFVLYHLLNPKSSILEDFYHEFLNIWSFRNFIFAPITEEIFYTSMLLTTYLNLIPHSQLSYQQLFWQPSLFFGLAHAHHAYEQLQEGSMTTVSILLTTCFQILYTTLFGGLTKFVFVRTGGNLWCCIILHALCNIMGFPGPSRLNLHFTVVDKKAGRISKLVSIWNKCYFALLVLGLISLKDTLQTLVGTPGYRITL
HCV core dimer – blocks dimerization of HCV core protein. TR-FRET GST/Flag-core106 dimerization, 1536-well. inhibition, % at 5 µM. 300,000 compounds, 0.33% hits. AID 1899;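 active = inhibition above the mean of all tested compounds plus 3 SD, set per screening campaign, cut at about 45% in these data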
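Material: GST/Flag-tagged HCV core106 proteins. Incubation: 4 h, 22.5 °C incubation. Read-out basis: inhibition (%) from 671 over 617 nm ratio. Measured by: TR-FRET, excitation 340 nm, emission 617 and 671 nm.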
NadD block – blocks S. aureus nicotinate mononucleotide adenylyltransferase | purified NadD enzyme, colorimetric absorbance read-out | inhibition, % at 20 µM | 360,000 compounds, 0.78% hits | AID 602399; in the data active = inhibition above about 26%
Pemphigus Ab inh – blocks pemphigus antibody binding to human desmoglein-3; 310,000 compounds, 0.48% hits; P32926; binding (percent of control), % at 10 µM; DSG3-coupled beads, scFv-anti-DSG3-GFP binding, flow cytometry; active compounds read low;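 active = binding more than 3 SD below its plate's average and above zero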;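 note: hits lower antibody fragment binding to DSG3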
TbMetRS inhib – blocks T. brucei methionyl-tRNA synthetase activity. inhibition, % at 11.9 µM. purified T. brucei MetRS, ATP depletion, Kinase-Glo luminescence. 360,000 compounds, 0.4% hits;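 active = inhibition above a per-plate cutoff of the control wells' mean inhibition plus 3 SD, cut at about 5.5% in these data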
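Material: T. brucei methionyl-tRNA synthetase, purified; reagent: substrates ATP, L-methionine and bulk Escherichia coli tRNA; dosing: 11.9 µM single point; timing: 15 min plus 2 h at 25 °C; detection: luminescence of leftover ATP; evaluation: % inhibition; control set: DMSO-only wells as low control; replicates: singlicate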
Each line names hits and unclear results; the compound was inactive in the other large screens. An excerpt weighted towards active compounds, which were near 1.9% of everything screened.

O=C(CCNC(=O)N1CC(=O)Nc2ccccc21)NCCc1cccc(F)c1	Rce1 inhib active
CCCNC(=O)c1n[nH]c2c1CC(C(C)(C)CC)CC2 (configuration not stated)	none (no result: Rce1 inhib)
CC(C)C1N=C2c3ccccc3N=C(SCc3cc(=O)n4cc(Cl)ccc4n3)N2C1=O (configuration not stated)	Pemphigus Ab inh 77.8
O=C(Nc1ccc(S(=O)(=O)Nc2ccccc2)cc1)C1COc2ccccc2O1 (configuration not stated)	Rce1 inhib active
COc1ccc(NC(=O)NCCCCc2ccccc2)cc1	none (no result: HCV core dimer)
CC(OC(=O)c1ccc2c(c1)C(=O)N(Cc1ccncc1)C2=O)C(=O)Nc1cccc(Cl)c1Cl (configuration not stated)	none
Cc1ccccc1C(=O)NC(=S)NCC(=O)c1ccccc1	none
Cc1cccc2c1c1ccc3c(c1n2C)C(=O)C=CC3=O	NadD block 50 (no result: Rce1 inhib, HCV core dimer)
CCCC1=NN2C(=N)/C(=C\c3ccc(SCc4ccco4)o3)C(=O)N=C2S1	HCV core dimer 71
COc1ccc(CNc2nc3c(c(=O)[nH]c(=O)n3C)n2Cc2ccccc2C)cc1	none
Cc1cc(=O)oc(C)c1C(=O)OCC(=O)c1ccc(Cl)c(Cl)c1	Pemphigus Ab inh 82
Cc1ccc(OC(C)C(=O)Nc2ccncc2)cc1 (configuration not stated)	none
CCOc1ccc(-c2cnc3n2CCC3)cc1	none
CN(C)/C=C1\C(=O)ON=C1c1ccccc1	none
COc1ccccc1Oc1c(C)oc2c(CN3CCN(CCO)CC3)c(O)ccc2c1=O	Rce1 inhib active (no result: NadD block, Pemphigus Ab inh, TbMetRS inhib)
CCC1=NN(C(=O)Cc2ccc([N+](=O)[O-])cc2)C(O)(c2ccncc2)C1 (configuration not stated)	none
COc1ccccc1-c1coc2c(CN3CCN(C)CC3)c(O)ccc2c1=O	Rce1 inhib active (no result: Pemphigus Ab inh)
Cc1ccc(SCc2c(C(=O)N/N=C/c3ccccc3)nnn2-c2nonc2N)cc1	Rce1 inhib active (no result: Pemphigus Ab inh)
Cc1ccccc1-c1cc(C(=O)N2CCCC2)c2ccccc2n1	HCV core dimer 52.7
CCCCCn1c(=O)c(-c2nc3ccccc3c(=O)[nH]2)c(O)c2ccccc21	none (no result: HCV core dimer, NadD block, Pemphigus Ab inh, TbMetRS inhib)
NC(CSC(c1ccccc1)(c1ccccc1)c1cccc2ccccc12)C(=O)O (configuration not stated)	NadD block 41.7 (no result: Rce1 inhib, HCV core dimer)
O=C(CSc1nc2ccccc2c(=O)n1-c1ccccc1)N1CCC1	none
COCCn1c(C)cc(C(=O)COC(=O)c2cccc(O)c2)c1C	none
CC(=O)Nc1ccc(NC(=O)CSc2ncc(C(=O)Nc3ccc(Cl)cc3)c(=O)n2C)cc1	none
COc1ccc(-c2ccc(-c3nnc(-c4cc(OC)ccc4OC)o3)cc2)cc1	Rce1 inhib active
O=C(Nc1ccc2c(c1)OCO2)C1CCN(c2ccc(S(=O)(=O)N3CCOCC3)cc2)CC1	Pemphigus Ab inh 66
CC(=O)Oc1ccc(Cl)cc1/C=C/c1ccc2ccccc2n1	none
COc1cc(C(=O)Nc2cccc(-c3nc4cc(C)ccc4o3)c2C)cc(OC)c1OC	Pemphigus Ab inh 79.9
O=C(Nc1cccc(Cl)c1)c1ccc(OC(=S)N2CCOCC2)cc1	none
COCCOC(=O)C1=C(C)Nc2cc(=O)[nH]c(=O)n2C1c1cccc([N+](=O)[O-])c1 (configuration not stated)	none
COc1cc2c(cc1OC)C(C)N(C(=O)CCNC(=O)c1ccccc1)CC2 (configuration not stated)	Rce1 inhib active
CC(C)c1ccc(N(CC(=O)NCc2ccco2)C(=O)CCC(=O)Nc2nccs2)cc1	Pemphigus Ab inh -39 (no result: Rce1 inhib)
CC(=O)c1ccc(NC(=O)Cn2cnc(S(=O)(=O)N3CCCC3)c2)cc1	none (no result: Pemphigus Ab inh)
COc1ccc(OC)c(-c2cc(C(=O)N/N=C/c3ccc(F)cc3)c3ccccc3n2)c1	none
Cc1cccc(C(=O)c2c(N)sc3c2CCCC3)c1	HCV core dimer 49.0
Brc1cc(Br)c2ncnc(N3CCCCC3)c2c1	HCV core dimer 60.7
O=C1OCCN1C(=O)[C@H]1[C@H](c2ccc(F)cc2)C(c2ccc(F)cc2)=NN1c1ccc(Br)cc1	Rce1 inhib active
Cc1ccc(CSCC2Nc3ccc(C(=O)N4CCN(c5cccc(C)c5)C(C)C4)cc3NC2=O)cc1 (configuration not stated)	HCV core dimer 71 (no result: NadD block, Pemphigus Ab inh, TbMetRS inhib)
CCCCCCCCNCCS(=O)(=O)NCc1ccccc1	none (no result: Rce1 inhib, HCV core dimer)
COc1ccc(-n2c(N)c(C(=O)NCc3ccco3)c3nc4ccccc4nc32)c(OC)c1	Rce1 inhib active
Cc1ccc(Oc2ccc(Cl)cc2NC(=O)c2cnccn2)cc1	Pemphigus Ab inh 79
O=C(Nc1ncccn1)c1ccc([N+](=O)[O-])cc1	Rce1 inhib active
Cc1ccc(S(=O)(=O)N2CCOCC2)cc1NC(=O)COC(=O)c1ccc(Cl)s1	none (no result: Rce1 inhib, HCV core dimer)
CCOC(=O)c1[nH]c2ccccc2c1NC(=O)C(CC)CC	Pemphigus Ab inh -14
CC(=O)[C@@H]1[C@@H]2C(=O)N(Cc3ccccc3)C(=O)[C@@H]2C2c3ccccc3C=CN21 (some centres not stated)	none
N#Cc1c(N)oc(-c2ccco2)c1-c1ccco1	none
O=C1OC(COc2ccc(Br)cc2)CN1c1ccccc1 (configuration not stated)	Pemphigus Ab inh 81
NS(=O)(=O)c1ccc(NC(=O)c2ccc3c(c2)CCN3S(=O)(=O)c2ccccc2)cc1	none
CC(C)c1ccc2[nH]c(O)c(N=NC(=O)c3cccc(S(=O)(=O)N4CCCCC4)c3)c2c1	NadD block 31
O=C(COc1ccc(S(=O)(=O)N2CCCCC2)cc1)NCc1ccncc1	Pemphigus Ab inh 61.2
O=C(Nc1ccccc1N1CCCC1)C1CCN(S(=O)(=O)c2ccc(F)cc2)CC1	none
COc1ccc(-c2cc3ccccc3n2CC(O)CNCCO)cc1 (configuration not stated)	Rce1 inhib active
Cc1ccccc1NC(=O)c1ccc(F)c(S(=O)(=O)N2CCCCC2)c1	none
O=S(=O)(O)c1ccc(O)c2cc(Nc3ccccc3)ccc12	NadD block 68, Pemphigus Ab inh 38 (no result: Rce1 inhib, HCV core dimer)
CCOc1ccc(-n2nnnc2SCC(=O)NC2CCCC2)cc1	none
O=C(N/N=C/C=C\c1ccccc1[N+](=O)[O-])c1cccs1	none
Nc1nonc1-n1nnc(C(=O)N/N=C/c2cc(Br)ccc2O)c1CNc1ccccc1	NadD block 53
CCOc1ccc2[nH]c(=O)c(CN(CCN3CCOCC3)Cc3nnnn3C(C)(C)CC)cc2c1	Rce1 inhib active
COc1ccc(F)cc1S(=O)(=O)Nc1ccc2c(c1)OCCO2	none
Cc1ccc(S(=O)(=O)Nc2ccccc2C(=O)OC(C)C(=O)Nc2ccc3ccccc3c2)cc1[N+](=O)[O-] (configuration not stated)	HCV core dimer 47
O=C(COC(=O)c1ccc2c(c1)C(=O)N(Cc1ccncc1)C2=O)Nc1ccccc1[N+](=O)[O-]	HCV core dimer 54.4
O=C(C[n+]1cc2ccccc2c2ccccc21)c1ccccc1	Rce1 inhib active
O=C1c2ccccc2C(=O)N1CCCn1ccnc1	Pemphigus Ab inh 91
